A short description of data set [1]: Selectivity index, ratio of IC50 for human MRC5 cells to IC50 for human HeLa cells. As to conditions: MRC5 cells versus HeLa cells, read-out: Ratio IC50. In kind it is cell-based.
Data set [2] can be described thus: Selectivity index, ratio of IC50 for rat L6 cells to IC50 for adult Schistosoma mansoni schistosomes. The essentials: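 Ratio of L6 IC50 to adult S. mansoni IC50, both from the assays above.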
For data set [3], the system named is Schistosoma mansoni. Description: Antischistosomal activity against adult Schistosoma mansoni infected NMRI mouse juvenile infection model assessed as reduction in total worm burden at 400 mg/kg administered as single dose starting from 21 days post infection. Also noted: scale not given: the % may be the effect or the level left. In kind it is functional. The essentials:
(§1)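 Juvenile model: NMRI mice infected with ~100 cercariae were given a single oral 400 mg/kg dose on day 21 post infection. Dissected four weeks after treatment, worms sexed and counted. Total and female burden reductions calculated against untreated controls.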

Data set [4] deals with Schistosoma mansoni. In words: Antischistosomal activity against Schistosoma mansoni NTS incubated for 72 hrs. Format: functional, organism-based. The essentials: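 NTS from mechanically transformed cercariae (Liberian strain), 100 per well in Medium 199 + 5% iFCS, penicillin/streptomycin, preincubated 12–24 h at 37°C, 5% CO2. Exposed to 0.37–90 μg/ml (threefold steps) for 72 h. Scored microscopically on a viability scale (death, motility, morphology). DMSO control; duplicates, at least three experiments; IC50 from viability scores.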

Data set [5] concerns Schistosoma mansoni. Description: Antischistosomal activity against adult Schistosoma mansoni infected NMRI mouse adult infection model assessed as reduction in female worm burden at 400 mg/kg administered as single dose starting from 49 days post infection. Format: functional. Also on record: scale not given: the % may be the effect or the level left. The essentials: (§2)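 Mice infected subcutaneously with ~100 S. mansoni cercariae (Liberian strain). At day 49 post infection, groups of 4 NMRI mice received a single oral 400 mg/kg dose; 8–10 untreated controls. Total and female worm burden reductions calculated against untreated controls.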

In the next data set the test system is HeLa. Description: Cytotoxicity against human HeLa cells incubated for 48 hrs by resazurin dye reduction assay. In kind it is cell-based.
Another data set concerns L6. In words: Cytotoxicity against rat L6 cells incubated for […] hrs by Alamar blue assay. In kind it is cell-based. (Alamar Blue is a resazurin reagent that responds to reducing activity.)
The subject of data set [6] is Schistosoma mansoni. In words: Antischistosomal activity against adult Schistosoma mansoni schistosomes incubated for 72 hrs. Format: functional, organism-based.
Data set [7] has as its system Schistosoma mansoni. Description: Antischistosomal activity against adult Schistosoma mansoni infected NMRI mouse juvenile infection model assessed as reduction in female worm burden at 400 mg/kg administered as single dose starting from 21 days post infection. Format: functional. Also on record: scale not given: the % may be the effect or the level left. The essentials:
as §1

The subject of a further data set is MRC5. Description: Cytotoxicity against human MRC5 cells incubated for 48 hrs by resazurin dye reduction assay. In kind it is cell-based. The conditions noted are these: MRC5, 48 h.
Data set [8] relates to Schistosoma mansoni. In words: Antischistosomal activity against adult Schistosoma mansoni infected NMRI mouse adult infection model assessed as reduction in total worm burden at 400 mg/kg administered as single dose starting from 49 days post infection. Format: functional. Also noted: scale not given: the % may be the effect or the level left. The essentials: as §2

A word on the IC50: it is the point on the concentration scale where inhibition reaches its midpoint. Regarding `C[C@]12OO[C@](C)(OO1)C2C12CC3CC(CC(C3)C1)C2` (stereo partly specified), the selectivity ratio in data set [1] came out at 2. Besides, the “Ratio IC50” value in [2] was 5.7. The Activity in the data set with Schistosoma mansoni [3] turned out to be 43.1%; in the data set on Schistosoma mansoni [5], 77.8%; in the data set on Schistosoma mansoni [7], 50%; in the data set on Schistosoma mansoni [8] it was 75.4%. Moreover, the IC50 in the data set on Schistosoma mansoni [4] worked out at 100 nM; in the data set on HeLa, 400 nM; with L6, 1700 nM; in the data set with Schistosoma mansoni [6], 300 nM; in the data set with MRC5 it was 1200 nM.

The values above are taken from ChEMBL document CHEMBL2169849, “Identification of antischistosomal leads by evaluating bridged 1,2,4,5-tetraoxanes, alphaperoxides, and tricyclic monoperoxides” (J Med Chem, 2012).
